pIC50: −log10 of the molar value.
Tests used:
Cavia porcellus [1] = test: In vivo inhibitory effect on airway constriction induced by histamine 2-5 ug/kg iv at 1 min after 10 mg/kg iv dose of compound; type: functional
Method in brief: (§1)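 Male Dunkin-Hartley guinea pigs anesthetized with pentobarbital 35 mg/kg ip, jugular vein and trachea cannulated, ventilated at 10 mL/kg, 60 strokes/min. Insufflation pressure recorded. Histamine 2–5 μg/kg iv repeated every 10 min until a reproducible control response. Compound 10 mg/kg iv 1 min before the next challenge.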

[2] = target: T1, Thromboxane-A synthase (Rattus norvegicus) (UniProt P49430); test: Tested ex vivo against TXA2 production in rat serum at 1 hr after peroral dose of 30 mg/kg and anesthetized with ether; type: functional, organism-based; set-up: dose 30 mg/kg
T1 sequence (whole entry): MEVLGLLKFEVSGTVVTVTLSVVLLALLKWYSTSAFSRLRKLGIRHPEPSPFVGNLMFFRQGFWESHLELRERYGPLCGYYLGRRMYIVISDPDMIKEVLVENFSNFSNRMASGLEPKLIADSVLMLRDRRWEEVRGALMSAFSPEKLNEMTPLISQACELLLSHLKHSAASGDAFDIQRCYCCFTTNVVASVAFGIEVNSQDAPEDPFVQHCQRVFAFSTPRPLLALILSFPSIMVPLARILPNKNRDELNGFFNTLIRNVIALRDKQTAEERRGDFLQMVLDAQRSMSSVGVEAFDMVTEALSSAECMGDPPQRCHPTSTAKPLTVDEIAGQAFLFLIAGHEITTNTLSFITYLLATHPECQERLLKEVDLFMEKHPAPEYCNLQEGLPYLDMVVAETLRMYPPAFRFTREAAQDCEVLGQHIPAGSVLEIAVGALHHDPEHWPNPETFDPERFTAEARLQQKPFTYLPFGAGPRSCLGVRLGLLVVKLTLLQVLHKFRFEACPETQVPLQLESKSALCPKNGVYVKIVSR
Method in brief: (§2)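 Male SD rats (240–260 g), fasted 20 h, dosed orally with compound in 0.5% carboxymethylcellulose or vehicle alone. At 1 h, ether anesthesia and 2 mL cardiac blood taken and clotted at 37 °C for 90 min.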

Cavia porcellus [3] = organism: Cavia porcellus; test: In vitro inhibitory effect on the contraction of guinea pig tracheal strips was examined for spontaneous contraction; type: functional; details: Trachea
Cavia porcellus [4] = organism: Cavia porcellus; test: In vitro bronchodilatory activity in guinea pig isolated tracheal strips; type: functional; details: Trachea
Thromboxane-A synthase [5] = target: T2, Thromboxane-A synthase (Rattus norvegicus, UniProt P49430); test: Tested in vitro against TXA2 synthetase inhibitory activity in rat platelet
T2 sequence (P49430 whole entry): T1 sequence (whole entry)
Method in brief: (§3)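 Citrated human or rat blood centrifuged to platelet-rich plasma and platelets resuspended in Krebs-Henseleit at 1×10^8 cells/mL. Used for TXB2 production.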

Cavia porcellus [6] = test: Tested in vivo for histamine-induced bronchoconstriction in guinea pig at intraduodenal dose of 10 mg/kg for 30 min; type: functional; details: 0.5 h
Method in brief: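 Anesthetized, ventilated guinea pigs (pentobarbital 35 mg/kg ip) with insufflation pressure recorded. Histamine 2–5 μg/kg iv given repeatedly until a reproducible response. Compound 10 mg/kg injected into the duodenum through a catheter 30 min before histamine challenge. Expressed as % inhibition of the control response.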

[7] = test system: Thromboxane-A synthase (Oryctolagus cuniculus); test: Tested in vitro against rabbit thromboxane A2 synthetase (TXA2) at 1 uM
Cavia porcellus [8] = organism: Cavia porcellus; test: In vitro inhibitory effect on the spasmogen-contracted guinea pig tracheal strips in presence of histamine; type: functional; details: Trachea
Method in brief: (§4)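 Tracheal strips in oxygenated Krebs-Henseleit, preincubated 60 min with indomethacin (3 μM) to remove spontaneous tone, resting tension 1 g. Contraction induced by acetylcholine (10^-5 M final) or histamine (10^-4 M final), with indomethacin present. Compound added cumulatively […]. […] IC50 taken from the concentration-response curve.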

Cavia porcellus [9] = test: Tested in vivo for spasmogen inhalation induced collapse in conscious guinea pig in presence of histamine (0.03%); type: functional
Method in brief: (§5)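 Male guinea pigs (400–500 g), conscious, dosed orally with compound or vehicle, then placed in chambers. At 1 h, exposed for 9 min to spasmogen aerosol (acetylcholine 0.2% or histamine 0.03%). Time to collapse recorded; no collapse within 9 min counted as full protection. ≥3 doses tested. RD100 is the oral dose prolonging collapse time by 100 s over vehicle.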

Thromboxane-A synthase [10] = target: T3, Thromboxane-A synthase (Homo sapiens, UniProt P24557); test: Tested in vitro against TXA2 synthetase inhibitory activity in human microsome
T3 sequence (P24557 whole entry): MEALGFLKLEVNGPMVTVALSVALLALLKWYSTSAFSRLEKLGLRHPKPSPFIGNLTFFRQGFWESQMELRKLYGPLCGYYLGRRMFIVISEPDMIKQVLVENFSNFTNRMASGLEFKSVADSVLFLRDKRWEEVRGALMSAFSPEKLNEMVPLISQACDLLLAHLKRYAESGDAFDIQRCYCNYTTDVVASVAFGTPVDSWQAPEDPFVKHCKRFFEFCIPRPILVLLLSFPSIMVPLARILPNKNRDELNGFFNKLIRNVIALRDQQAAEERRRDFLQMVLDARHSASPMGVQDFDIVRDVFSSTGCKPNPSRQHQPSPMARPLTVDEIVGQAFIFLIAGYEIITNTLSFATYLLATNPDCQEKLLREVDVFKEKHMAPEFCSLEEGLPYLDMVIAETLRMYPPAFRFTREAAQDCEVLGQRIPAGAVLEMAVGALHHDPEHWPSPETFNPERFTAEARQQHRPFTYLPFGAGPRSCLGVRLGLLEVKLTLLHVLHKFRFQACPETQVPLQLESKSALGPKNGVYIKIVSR
Method in brief: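 Commercial human platelet microsomes. Preincubated with compound for 3 min at 25 °C in Tris-HCl 15 mM, NaCl 140 mM, glucose 10 mM, pH 7.6. Arachidonic acid 1–3 μM added, then 3 min at 25 °C. Stopped by chilling and acidifying to pH 3 with HCl, centrifuged, supernatant TXB2 measured by RIA.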

Thromboxane-A synthase [11] = target: T3, Thromboxane-A synthase; test: Tested in vitro against TXA2 synthetase inhibitory activity in human platelet; method in brief: as §3
Cavia porcellus [12] = organism: Cavia porcellus; test: In vitro inhibitory effect on the spasmogen-contracted guinea pig tracheal strips in presence of acetylcholine; type: functional; details: Trachea; method in brief: as §4
Thromboxane-A synthase [13] = target: T2, Thromboxane-A synthase; test: Tested in vitro against TXA2 synthetase inhibitory activity in rat whole blood; type: tissue-based
Method in brief: (§6)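 Non-anticoagulated human or rat blood split into 0.5-mL aliquots, each with one drug concentration or vehicle. Vortexed, then clotted 60 min at 37 °C. Serum deproteinized with EtOH and TXB2 measured by RIA. % inhibition against control.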

Cavia porcellus [14] = test: Tested in vivo for anaphylactic bronchoconstriction in OA sensitized guinea pig at intraduodenal dose of 10 mg/kg for 30 min; type: functional; details: Lung, 0.5 h
Method in brief: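 Male Hartley guinea pigs (300–400 g) sensitized by ip and sc injection of 50 mg ovalbumin 15 days earlier. Anesthetized with pentobarbital 35 mg/kg ip, insufflation pressure recorded. Compound 10 mg/kg intraduodenal 30 min before challenge with OA aerosol (10 mg/mL, 10 s, ultrasonic nebulizer) through a by-passed ventilatory system. Reported as % inhibition.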

Thromboxane-A synthase [15] = target: T3, Thromboxane-A synthase; test: Tested in vitro against TXA2 synthetase inhibitory activity in human whole blood; type: tissue-based; method in brief: as §6
Cavia porcellus [16] = test: Tested in vivo for spasmogen inhalation induced collapse in conscious guinea pig in presence of acetylcholine (0.2%); type: functional; method in brief: as §5
Rattus norvegicus [17] = test: Tested ex vivo against serum TXB2 production at 1 hr after oral dose of 30 mg/kg of drug to rat; type: functional; method in brief: as §2
Rattus norvegicus [18] = test: Tested ex vivo against serum TXB2 production at 1 hr after oral dose of 3 mg/kg of drug to rat; type: functional; method in brief: as §2
Cavia porcellus [19] = test: In vivo inhibitory effect on airway constriction induced by histamine 2-5 micro g/kg iv at 1 min after 10 mg/kg iv dose of compound; type: functional; method in brief: as §1
Cavia porcellus [20] = test: Tested in vivo for histamine-induced bronchoconstriction in guinea pig at intraduodenal dose of 60 mg/kg; type: functional
Method in brief: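 Male Dunkin-Hartley guinea pigs under ip pentobarbital (35 mg/kg), jugular vein and trachea cannulated, ventilated at 10 mL/kg, 60 strokes/min; insufflation pressure recorded by transducer. Histamine (1–5 μg/kg iv) repeated every 10 min until the control response was reproducible. Drug given intraduodenally through a catheter 30 min before histamine challenge.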

Row | SMILES | inhibition in vivo at 10 mg/kg (Cavia porcellus [1]) [%] | inhibition [2] [%] | pIC50 (Cavia porcellus [3]) | pIC50 (Cavia porcellus [4]) | pIC50 (Thromboxane-A synthase [5]) | inhibition in vivo at 10 mg/kg (Cavia porcellus [6]) [%] | inhibition [7] [%] | pIC50 (Cavia porcellus [8]) | RD100 (Cavia porcellus [9]) [mg/kg] | pIC50 (Thromboxane-A synthase [10]) | pIC50 (Thromboxane-A synthase [11]) | pIC50 (Cavia porcellus [12]) | pIC50 (Thromboxane-A synthase [13]) | inhibition in vivo at 10 mg/kg (Cavia porcellus [14]) [%] | pIC50 (Thromboxane-A synthase [15]) | RD100 (Cavia porcellus [16]) [mg/kg] | inhibition in vivo at 30 mg/kg (Rattus norvegicus [17]) [%] | inhibition in vivo at 3 mg/kg (Rattus norvegicus [18]) [%] | inhibition in vivo at 10 mg/kg (Cavia porcellus [19]) [%] | inhibition in vivo at 60 mg/kg (Cavia porcellus [20]) [%]
1 | CCn1nc(-c2cccnc2)c2ccccc2c1=O | 100 | 92 | 5.80 | 5.88 | 5.89 | 72 | 87 | 4.34 | 6.5 | 5.80 | 4.55 | 4.24 | 5.77 | 71 | 5.64 | 3.8 | 92 | 66 |  | 
2 | Cn1nc(-c2cncs2)c2ccccc2c1=O |  | 83 | 5.74 | 5.80 | 6.52 | 68 |  | 4.55 | 11.2 | 5.41 | 6.30 | 4.34 | 5.48 | 61 | 5.06 | 6.6 | 83 | 50 |  | 
3 | Cn1c(=O)c2[nH]cnc2n(C)c1=O.Cn1c(=O)c2[nH]cnc2n(C)c1=O.NCCN [AMINOPHYLLINE] |  | 0 | 4.36 |  |  |  |  | 3.49 | >60 |  |  | 3.52 |  | 42 |  | 66 |  |  | 86 | 87

— ChEMBL document CHEMBL1126557, “Novel antiasthmatic agents with dual activities of thromboxane A2 synthetase inhibition and bronchodilation. 2. 4-(3-Pyridyl)-1(2H)-phthalazinones” (J Med Chem, 1993)
